Measured values reported in publication PMC3983351 (Journal of Medicinal Chemistry, 2014).

Test: silicate ester hydrolysis rate study by 1H NMR
Format: physicochemical
Conditions: for ∼krel of hydrolysis at C2′: C2′ silicate; for ∼krel of hydrolysis at C2′ / ∼krel of hydrolysis at C7: kobs relative to that of 1d; for ∼krel of hydrolysis at C7: C7 silicate; for difference in krel, triethyl vs trioctyl silicate: 1a vs 1b (PTX) or 4a vs 4b
How it was run: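 About 10 mg silicate ester in 900 μL acetone-d6, then 100 μL of 9:1 v/v D2O/TFA added and mixed. Held at 22 °C ± 1.0 °C. 1H NMR at 500 MHz (16 or 32 transients) at 8–30 time points over more than 3 half-lives. The 2′/7-methine signals of silicate and free taxane were integrated against H5. kobs came from the ln[species] vs time slope (three replicates). krel is kobs divided by that of the reference silicate.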

| ∼krel of hydrolysis at C2′ | ∼krel of hydrolysis at C7 | difference in krel, triethyl vs trioctyl silicate | Compound |
| --- | --- | --- | --- |
| 260 |  |  | 2′-O-(Triisopropoxysilyl)docetaxel [4c] |
| 6500 |  | ~3 | 2′-O-(Triethoxysilyl)docetaxel [4a] |
|  | 450 |  | CCCCCCCCO[Si](OCCCCCCCC)(OCCCCCCCC)O[C@H]1C[C@H]2OC[C@@]2(OC(C)=O)[C@H]2[C@H](OC(=O)c3ccccc3)[C@]3(O)C[C@H](OC(=O)[C@H](O)[C@@H](NC(=O)c4ccccc4)c4ccccc4)C(C)=C([C@@H](OC(C)=O)C(=O)[C@]12C)C3(C)C [3b, 7-O-(Tri-n-octyloxysilyl)paclitaxel] |
|  | 2200 |  | CCO[Si](OCC)(OCC)O[C@H]1C[C@H]2OC[C@@]2(OC(C)=O)[C@H]2[C@H](OC(=O)c3ccccc3)[C@]3(O)C[C@H](OC(=O)[C@H](O)[C@@H](NC(=O)c4ccccc4)c4ccccc4)C(C)=C([C@@H](OC(C)=O)C(=O)[C@]12C)C3(C)C [3a, 7-O-(Triethoxysilyl)paclitaxel] |
| 2600 |  |  | 2′-O-(Tri-n-octyloxysilyl)docetaxel [4b] |
| 0.88 |  |  | 2′-(Trimenthyloxysilyloxy)docetaxel [4d] |

The next lines start with the compound.

| Compound | ∼krel of hydrolysis at C2′ | ∼krel of hydrolysis at C7 | difference in krel, triethyl vs trioctyl silicate |
| --- | --- | --- | --- |
| CCCCCCCCO[Si](OCCCCCCCC)(OCCCCCCCC)O[C@H]1C[C@H]2OC[C@@]2(OC(C)=O)[C@H]2[C@H](OC(=O)c3ccccc3)[C@]3(O)C[C@H](OC(=O)[C@H](O[Si](OCCCCCCCC)(OCCCCCCCC)OCCCCCCCC)[C@@H](NC(=O)c4ccccc4)c4ccccc4)C(C)=C([C@@H](OC(C)=O)C(=O)[C@]12C)C3(C)C [2b, 2′,7-Di-O-(Tri-n-octyloxysilyl)paclitaxel] | 3800 | 340 |  |
| CC(=O)O[C@H]1C(=O)[C@]2(C)[C@@H](O[Si](OC(C)C)(OC(C)C)OC(C)C)C[C@H]3OC[C@@]3(OC(C)=O)[C@H]2[C@H](OC(=O)c2ccccc2)[C@]2(O)C[C@H](OC(=O)[C@H](O[Si](OC(C)C)(OC(C)C)OC(C)C)[C@@H](NC(=O)c3ccccc3)c3ccccc3)C(C)=C1C2(C)C [2c, 2′,7-Di-O-(triisopropoxysilyl)paclitaxel] | 520 | 46 |  |
| CCO[Si](OCC)(OCC)O[C@H]1C[C@H]2OC[C@@]2(OC(C)=O)[C@H]2[C@H](OC(=O)c3ccccc3)[C@]3(O)C[C@H](OC(=O)[C@H](O[Si](OCC)(OCC)OCC)[C@@H](NC(=O)c4ccccc4)c4ccccc4)C(C)=C([C@@H](OC(C)=O)C(=O)[C@]12C)C3(C)C [2a, 2′,7-Di-O-(triethoxysilyl)paclitaxel] | 15000 | 2100 |  |
| CCO[Si](OCC)(OCC)O[C@@H](C(=O)O[C@H]1C[C@@]2(O)[C@@H](OC(=O)c3ccccc3)[C@@H]3[C@]4(OC(C)=O)CO[C@@H]4C[C@H](O)[C@@]3(C)C(=O)[C@H](OC(C)=O)C(=C1C)C2(C)C)[C@@H](NC(=O)c1ccccc1)c1ccccc1 [1a, 2′-O-[(Triethoxy)silyl]paclitaxel] | 18000 |  | ~3 |
| 2′-(Di-tert-butoxyethoxysilyl)docetaxel [4e] | 5.0 |  |  |
| CC(=O)O[C@H]1C(=O)[C@@]2(C)[C@H]([C@H](OC(=O)c3ccccc3)[C@]3(O)C[C@H](OC(=O)[C@H](O[Si](OC(C)C)(OC(C)C)OC(C)C)[C@@H](NC(=O)c4ccccc4)c4ccccc4)C(C)=C1C3(C)C)[C@]1(OC(C)=O)CO[C@@H]1C[C@@H]2O [1c, 2′-O-[(Triisopropoxy)silyl]paclitaxel] | 570 |  |  |
| CC(=O)O[C@H]1C(=O)[C@@]2(C)[C@H]([C@H](OC(=O)c3ccccc3)[C@]3(O)C[C@H](OC(=O)[C@H](O[Si](OC(C)=O)(OC(C)(C)C)OC(C)(C)C)[C@@H](NC(=O)c4ccccc4)c4ccccc4)C(C)=C1C3(C)C)[C@]1(OC(C)=O)CO[C@@H]1C[C@@H]2O [1g, 2′-O-(Di-tert-butoxyacetoxysilyl)paclitaxel] | 1900 |  |  |
| CCO[Si](O[C@@H](C(=O)O[C@H]1C[C@@]2(O)[C@@H](OC(=O)c3ccccc3)[C@@H]3[C@]4(OC(C)=O)CO[C@@H]4C[C@H](O)[C@@]3(C)C(=O)[C@H](OC(C)=O)C(=C1C)C2(C)C)[C@@H](NC(=O)c1ccccc1)c1ccccc1)(OC(C)(C)C)OC(C)(C)C [1f, 2′-O-[(Di-tert-butoxy)(ethoxy)silyl]paclitaxel] | 5.6 |  |  |
| CC(=O)O[C@H]1C(=O)[C@@]2(C)[C@H]([C@H](OC(=O)c3ccccc3)[C@]3(O)C[C@H](OC(=O)[C@H](O[Si](OC4CC(C)CCC4C(C)C)(OC4CC(C)CCC4C(C)C)OC4CC(C)CCC4C(C)C)[C@@H](NC(=O)c4ccccc4)c4ccccc4)C(C)=C1C3(C)C)[C@]1(OC(C)=O)CO[C@@H]1C[C@@H]2O (some centres unmarked) [1d, 2′-[(Trimenthyloxy)silyl]paclitaxel] | 1.0 |  |  |
